Experimental findings from ChEMBL document CHEMBL1140319, “The taming of capsaicin. Reversal of the vanilloid activity of N-acylvanillamines by aromatic iodination” (J Med Chem, 2005) are described below.

Molecules are shown by their SMILES.

Test [1] addresses T1, Transient receptor potential cation channel subfamily V member 1 (Homo sapiens, UniProt Q8NER1). As to the kind of experiment: Inhibition of 100 nM capsaicin effect on intracellular [Ca2+] concentration in HEK293 cells expressing human TRPV1. It is filed as cell-based. A digest of the protocol: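 HEK293 cells stably overexpressing human TRPV1, grown in MEM with nonessential amino acids, 10% FCS and 0.2 mM glutamine. Plated on poly-L-lysine one day before use. Loaded 2 h at 25 °C with 4 μM Fluo-3 AM plus 0.04% Pluronic, then trypsinized into Tyrode pH 7.4 in a stirred cuvette. Compounds added 10 min before 100 nM capsaicin. IC50 from half-maximal inhibition.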

Test [2] deals with T1, Transient receptor potential cation channel subfamily V member 1. As to the kind of experiment: Inhibition of 100 nM capsaicin effect on intracellular [Ca2+] concentration in HEK293 cells expressing human TRPV1; (weak agonist activity). It is filed as functional, cell-based. A digest of the protocol: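 HEK293 cells stably overexpressing human TRPV1, grown in MEM with nonessential amino acids, 10% FCS and 0.2 mM glutamine. Plated on poly-L-lysine one day before use. Loaded 2 h at 25 °C with 4 μM Fluo-3 AM plus 0.04% Pluronic, then trypsinized into Tyrode pH 7.4 in a stirred cuvette. Compounds added 10 min before 100 nM capsaicin. Fluorescence read at 25 °C (ex 488/em 540 nm). IC50 from half-maximal inhibition.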

T1 sequence (Q8NER1 whole entry): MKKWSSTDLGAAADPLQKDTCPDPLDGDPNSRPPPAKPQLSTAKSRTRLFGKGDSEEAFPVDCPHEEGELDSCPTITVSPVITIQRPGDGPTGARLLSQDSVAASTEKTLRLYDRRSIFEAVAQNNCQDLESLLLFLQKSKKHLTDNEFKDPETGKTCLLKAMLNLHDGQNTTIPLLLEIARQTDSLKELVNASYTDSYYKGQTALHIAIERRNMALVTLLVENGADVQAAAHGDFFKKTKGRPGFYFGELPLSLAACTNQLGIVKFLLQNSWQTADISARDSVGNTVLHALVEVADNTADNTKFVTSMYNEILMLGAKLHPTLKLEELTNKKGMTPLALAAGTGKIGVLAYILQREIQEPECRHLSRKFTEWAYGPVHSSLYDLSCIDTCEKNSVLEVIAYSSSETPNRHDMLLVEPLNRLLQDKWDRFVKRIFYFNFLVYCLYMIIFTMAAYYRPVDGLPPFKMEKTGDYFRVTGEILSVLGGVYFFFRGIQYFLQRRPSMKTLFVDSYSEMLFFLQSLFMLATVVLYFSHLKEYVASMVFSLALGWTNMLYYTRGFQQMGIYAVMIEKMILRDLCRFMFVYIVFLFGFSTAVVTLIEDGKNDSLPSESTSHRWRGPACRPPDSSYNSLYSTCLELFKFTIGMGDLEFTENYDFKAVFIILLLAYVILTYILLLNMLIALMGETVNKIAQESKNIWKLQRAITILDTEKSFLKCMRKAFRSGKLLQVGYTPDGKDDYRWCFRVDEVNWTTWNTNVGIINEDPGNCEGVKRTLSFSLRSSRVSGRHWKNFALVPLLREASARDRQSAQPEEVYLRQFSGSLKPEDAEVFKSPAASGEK

`CCCCCCCCC(=O)NCc1ccc(O)c(OC)c1NC(C)=O` returned a 50% inhibitory concentration (IC50) in test [1] of 9540 nM.
The compound `CCCCC/C=C/C/C=C/C/C=C/C/C=C/CCCC=O` returned an IC50 in test [1] of 51 nM.
For `CCCCCCCCC(=O)NCc1cc(OC)c(O)c(-c2cc(CNC(=O)CCCCCCCC)cc(OC)c2O)c1`, in test [2], the 50% inhibitory concentration (IC50) is over 20000 nM.
Take `CCCCCCCCC(=O)NCc1cc(Cl)c(O)c(OC)c1`: 631 nM corresponded to half-maximal inhibition in test [1] (IC50).
`CCCCCCCCC(=O)NCc1cc(OC)c(O)cc1I` displayed an IC50 in test [1] of 10 nM.
Turning to `Oc1cc2c(cc1O)CN(C(=S)NCCc1ccc(Cl)cc1)CCC2` [CAPSAZEPINE], the 50% inhibitory concentration (IC50) in test [1] amounted to 56.2 nM.
The same measure, in the same setting: in the case of `CCCCCCCCC(=O)NCc1cc(OC)c(O)cc1Cl` it was 50.3 nM; in that of `CCCCCCCCC(=O)NCc1cc(Br)c(O)c(OC)c1`, 252 nM.
On the same count and under the same terms, the value for `CCCCCCCCC(=O)NCc1cc(OC)c(O)cc1Br` was 16.1 nM; that for `C=C(C)[C@]12C[C@@H](C)[C@@]3(OCc4ccccc4)[C@@H](C=C(COC(=O)Cc4cc(I)c(O)c(OC)c4)C[C@]4(O)C(=O)C(C)=C[C@@H]34)[C@H]1OCO2` was 0.4 nM.
Still for that read-out and setting: in the case of `CCCCCCCCC(=O)NCc1ccc(O)c(OC)c1[N+](=O)[O-]` it was 11000 nM; in that of `CCCCCCCCC(=O)NCc1cc(I)c(O)c(OC)c1`, 126 nM.

One may read the IC50 as the concentration that inhibits the measured activity by half. Read a high IC50 as weaker potency in that assay.
